Measured values from publication PMC3924769 (Cell metabolism, 2014).

Assays:
DAF-12 [1] = target: T1, DAF-12 (Caenorhabditis elegans, UniProt G5EFF5); test: Alphascreen assay for ligand-dependent recruitment of SRC1-4 peptide by DAF-12; type: biochemical, C. elegans; details: read-out: EC50, recruitment of SRC1-4 peptide by DAF-12
T1 sequence (G5EFF5 1-753): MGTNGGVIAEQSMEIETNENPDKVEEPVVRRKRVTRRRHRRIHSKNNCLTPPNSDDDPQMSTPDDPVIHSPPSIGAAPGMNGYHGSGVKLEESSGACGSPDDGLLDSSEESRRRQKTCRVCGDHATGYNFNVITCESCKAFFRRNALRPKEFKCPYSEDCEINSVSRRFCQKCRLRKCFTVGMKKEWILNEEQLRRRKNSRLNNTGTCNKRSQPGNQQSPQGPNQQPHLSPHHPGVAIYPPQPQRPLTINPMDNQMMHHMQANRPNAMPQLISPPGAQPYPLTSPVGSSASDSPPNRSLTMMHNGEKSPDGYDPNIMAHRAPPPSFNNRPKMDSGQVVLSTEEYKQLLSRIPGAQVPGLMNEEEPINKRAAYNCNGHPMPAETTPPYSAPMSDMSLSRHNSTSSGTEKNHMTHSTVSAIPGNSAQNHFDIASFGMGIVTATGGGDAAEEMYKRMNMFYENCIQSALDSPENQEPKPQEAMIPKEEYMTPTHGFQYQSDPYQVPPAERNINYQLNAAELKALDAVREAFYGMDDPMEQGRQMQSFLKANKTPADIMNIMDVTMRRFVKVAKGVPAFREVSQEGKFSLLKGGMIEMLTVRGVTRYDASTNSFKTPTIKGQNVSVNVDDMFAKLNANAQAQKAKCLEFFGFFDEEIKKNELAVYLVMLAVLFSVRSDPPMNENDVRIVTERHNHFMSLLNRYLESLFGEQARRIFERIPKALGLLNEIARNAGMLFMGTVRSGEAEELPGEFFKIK
How it was run: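 Test compound binding to DAF-12 was measured by AlphaScreen as ligand-dependent recruitment of the SRC1-4 peptide, which carries the SRC-1 NR-box motif. Signal was expressed as fold activation over an ethanol control and reported as mean ±SEM.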

daf-9(dh6) worms = test: daf-9; type: in vivo, C. elegans; details: 27 °C; for daf-9(dh6) dauer rescue activity (in vivo), in words: 0.1 nM – 500 nM tested
How it was run: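 Test compound in ethanol (0.1–500 nM final, calculated over the agar volume) or ethanol alone was mixed with concentrated E. coli OP50 and plated on cholesterol-free NGM agar. About 100 daf-9(dh6) eggs from a 4–8 h egg lay were added per plate and scored for dauer arrest versus development after 60 h at 27 °C. A reference dafachronic acid at 100 nM was the positive control. Two replicates, mean ±SD.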

DAF-12 [2] = target: T1, DAF-12; test: Luciferase assay for DAF-12 transcriptional activation in HEK-293T cells; type: cell-based, C. elegans; details: 1 nM – 3125 nM tested
How it was run: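 HEK-293T cells were calcium-phosphate co-transfected with full-length DAF-12, a mir84p-luciferase reporter, GFP and β-galactosidase vectors. Ethanol solutions of test compound (1–3125 nM), or ethanol alone, were added 8 h post-transfection. Luciferase and β-galactosidase activities were read 16 h after addition. A reference dafachronic acid at 100 nM was the positive control. Triplicates, mean ±SD.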

[3] = test system: glp-1;daf-36 double mutant worms; test: Lifespan of germline-deficient glp-1; type: in vivo, C. elegans; details: 100 nM, glp-1;daf-36 worms

| SMILES | EC50 (DAF-12 [1]) [nM] | daf-9(dh6) dauer rescue activity (in vivo), in words (daf-9(dh6) worms) | DAF-12 activation in luciferase assay (in vitro), in words (DAF-12 [2]) | EC50 (daf-9(dh6) worms; read-out: EC50, daf-9(dh6) dauer rescue, plate based assay, synthetic compound) [nM] | Restoration of glp-1-dependent lifespan extension [3] |
| --- | --- | --- | --- | --- | --- |
| C[C@H](CCC[C@H](C)C(=O)O)[C@H]1CC[C@H]2C3=CCC4C[C@H](O)CC[C@]4(C)[C@H]3CC[C@]12C (stereo partly drawn) [3α-OH-Δ^7-DA, (25S)-3α-hydroxy cholest-7-enoic acid] | 200 | active | active |  |  |
| CC(CCCC(C)C1CCC2C3=CCC4CC(O)CCC4(C)C3CCC21C)C(=O)O (stereo not drawn) [3β-OH-Δ^7-DA] |  |  | did not activate DAF-12 in mammalian cells at any tested concentration |  |  |
| C[C@H](CCC[C@H](C)C(=O)O)[C@H]1CC[C@H]2[C@@H]3CCC4CC(=O)CC[C@]4(C)[C@H]3CC[C@]12C (stereo partly drawn) [Δ^0-DA, (25S)-3-keto-cholestanoic acid] |  | active | active |  |  |
| CC(CCC[C@@H](C)[C@H]1CC[C@H]2C3=CCC4CC(=O)C=C[C@]4(C)[C@H]3CC[C@]12C)C(=O)O (some centres unmarked) [Δ^1,7-DA, 3-oxocholesta-1,7-dienoic acid] | 15 |  |  | 2 | fully restore glp-1-dependent lifespan extension |
| C[C@H](CCC[C@H](C)C(=O)O)[C@H]1CC[C@H]2C3=CC[C@H]4CC(=O)CC[C@]4(C)[C@H]3CC[C@]12C [Δ^7-DA, Δ^7-dafachronic acid, reference compound] | 8 |  |  |  | fully restore glp-1-dependent lifespan extension |
